Results on one compound are retold here after PMC4780262 (Bioorganic & medicinal chemistry, 2013).

The target in one experiment is T1, EHMT1/GLP (Homo sapiens, UniProt Q9H9B1).
T1 sequence (Q9H9B1 1-1298): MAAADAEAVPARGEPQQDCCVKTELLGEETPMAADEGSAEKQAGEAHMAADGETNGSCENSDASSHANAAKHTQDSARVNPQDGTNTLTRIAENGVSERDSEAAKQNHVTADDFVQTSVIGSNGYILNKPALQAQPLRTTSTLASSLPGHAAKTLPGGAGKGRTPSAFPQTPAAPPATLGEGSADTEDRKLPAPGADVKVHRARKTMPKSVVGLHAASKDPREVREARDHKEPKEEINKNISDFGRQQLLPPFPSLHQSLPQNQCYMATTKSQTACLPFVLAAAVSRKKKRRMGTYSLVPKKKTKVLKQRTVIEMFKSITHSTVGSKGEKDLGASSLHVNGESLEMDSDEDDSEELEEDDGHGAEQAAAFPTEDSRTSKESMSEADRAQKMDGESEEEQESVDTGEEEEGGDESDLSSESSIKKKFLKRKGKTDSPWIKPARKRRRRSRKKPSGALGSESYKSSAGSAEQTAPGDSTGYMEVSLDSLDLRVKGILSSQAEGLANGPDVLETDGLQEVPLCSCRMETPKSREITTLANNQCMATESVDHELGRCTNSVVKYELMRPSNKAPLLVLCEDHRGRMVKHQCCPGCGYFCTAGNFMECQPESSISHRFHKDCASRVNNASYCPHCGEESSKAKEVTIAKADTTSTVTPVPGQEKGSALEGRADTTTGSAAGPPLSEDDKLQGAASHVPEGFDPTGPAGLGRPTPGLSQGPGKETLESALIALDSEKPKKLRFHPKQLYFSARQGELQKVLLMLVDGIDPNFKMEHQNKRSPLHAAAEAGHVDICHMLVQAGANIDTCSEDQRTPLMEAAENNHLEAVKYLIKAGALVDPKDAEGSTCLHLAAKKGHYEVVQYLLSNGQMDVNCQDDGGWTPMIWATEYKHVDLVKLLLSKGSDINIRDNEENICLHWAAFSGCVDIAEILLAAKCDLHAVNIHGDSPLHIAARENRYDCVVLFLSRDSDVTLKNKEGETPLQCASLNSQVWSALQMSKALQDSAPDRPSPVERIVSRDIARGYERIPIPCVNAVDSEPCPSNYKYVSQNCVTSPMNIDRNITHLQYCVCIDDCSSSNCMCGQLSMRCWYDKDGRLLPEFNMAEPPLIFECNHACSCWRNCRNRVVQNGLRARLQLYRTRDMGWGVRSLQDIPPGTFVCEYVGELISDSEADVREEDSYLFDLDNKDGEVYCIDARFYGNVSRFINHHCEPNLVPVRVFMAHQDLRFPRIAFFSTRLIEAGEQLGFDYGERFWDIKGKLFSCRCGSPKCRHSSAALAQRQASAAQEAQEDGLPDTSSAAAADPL
Put plainly: HMT selectivity assay. The format is biochemical. An outline of the steps: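 Stopped with 7.5 M guanidine HCl, then Flashplate CPM. No compound = 100%, no enzyme = 0%. IC50 from 100 nM–100 μM; Ki = IC50/2.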

Another experiment addresses EZH2 (PRC2 complex) (Homo sapiens, UniProt Q15910). Put plainly: HMT selectivity assay. Type of experiment: biochemical. A digest of the protocol:
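Triplicate, 1 h at room temperature. Guanidine HCl quench, then Flashplate CPM. 100% = no compound; 0% = no enzyme. IC50 over 100 nM–100 μM; Ki = IC50/2.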

In another experiment the target is T2, SETD8 (Homo sapiens, UniProt Q9NQR1).
T2 sequence (Q9NQR1 1-393): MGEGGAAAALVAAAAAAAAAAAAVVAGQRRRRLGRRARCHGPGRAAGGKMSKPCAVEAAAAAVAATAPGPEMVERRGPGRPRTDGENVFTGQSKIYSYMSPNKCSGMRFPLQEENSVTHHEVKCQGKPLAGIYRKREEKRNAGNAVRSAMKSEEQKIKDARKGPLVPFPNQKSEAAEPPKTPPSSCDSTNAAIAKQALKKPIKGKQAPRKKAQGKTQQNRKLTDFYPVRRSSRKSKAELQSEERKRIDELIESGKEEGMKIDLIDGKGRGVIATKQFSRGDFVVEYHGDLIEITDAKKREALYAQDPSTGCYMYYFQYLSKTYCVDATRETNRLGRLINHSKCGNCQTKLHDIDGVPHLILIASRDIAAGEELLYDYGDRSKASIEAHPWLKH
Kind of experiment: HMT selectivity assay. Type of experiment: biochemical. A digest of the protocol:
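Triplicate, 1 h at room temperature. Guanidine HCl stop; Flashplate SPA CPM. No compound = 100%, no enzyme = 0%. IC50 over 100 nM–100 μM; Ki = IC50/2.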

The next experiment concerns the target T3, SETD7 (Homo sapiens, UniProt Q8WTS6).
T3 sequence (Q8WTS6 1-366): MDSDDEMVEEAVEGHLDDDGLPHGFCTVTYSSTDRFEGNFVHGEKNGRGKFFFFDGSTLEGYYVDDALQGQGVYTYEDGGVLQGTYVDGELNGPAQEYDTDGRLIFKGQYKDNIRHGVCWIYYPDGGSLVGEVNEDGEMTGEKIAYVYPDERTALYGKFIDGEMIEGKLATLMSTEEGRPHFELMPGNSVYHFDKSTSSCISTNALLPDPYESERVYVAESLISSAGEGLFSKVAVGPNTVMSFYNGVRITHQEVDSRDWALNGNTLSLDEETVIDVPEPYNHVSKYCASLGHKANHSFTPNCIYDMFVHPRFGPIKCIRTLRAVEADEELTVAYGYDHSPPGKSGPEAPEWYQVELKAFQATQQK
Kind of experiment: HMT selectivity assay. Type of experiment: biochemical. A digest of the protocol:
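Triplicate, room temperature, 1 h. Stopped with 7.5 M guanidine HCl; Flashplate CPM. Normalised to no-compound and no-enzyme controls. IC50 from 100 nM–100 μM; Ki = IC50/2.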

The target of a further experiment is SUV39H2 (Homo sapiens, UniProt Q9H5I1). Put plainly: HMT selectivity assay. The format is biochemical. An outline of the steps:
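Triplicate reactions, 1 h at room temperature. Quenched with 7.5 M guanidine HCl; read as Flashplate CPM. Normalised to no-compound and no-enzyme wells. IC50 from 100 nM–100 μM; Ki = IC50/2.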

A further experiment deals with PRMT5-MEP50 (Homo sapiens, UniProt O14744). Kind of experiment: HMT selectivity assay. Type of experiment: biochemical.
The target in the next experiment is T4, haspin catalytic domain (Homo sapiens, UniProt Q8TF76).
T4 sequence (Q8TF76 484-798 limits assumed): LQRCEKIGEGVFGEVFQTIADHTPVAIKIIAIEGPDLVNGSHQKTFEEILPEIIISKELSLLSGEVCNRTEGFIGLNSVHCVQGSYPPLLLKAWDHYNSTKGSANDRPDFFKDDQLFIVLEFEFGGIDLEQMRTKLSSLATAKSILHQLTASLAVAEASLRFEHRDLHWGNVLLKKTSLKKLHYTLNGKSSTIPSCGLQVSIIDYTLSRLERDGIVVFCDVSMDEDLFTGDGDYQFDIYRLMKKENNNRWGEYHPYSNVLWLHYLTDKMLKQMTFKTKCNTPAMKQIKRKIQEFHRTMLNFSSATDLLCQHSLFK
Put plainly: Differential scanning fluorimetry on haspin catalytic domain. Type of experiment: binding. The conditions noted are these: 10 μM compound.

Another experiment addresses T5, EHMT2/G9a (Homo sapiens, UniProt Q96KQ7).
T5 sequence (Q96KQ7 1-1210): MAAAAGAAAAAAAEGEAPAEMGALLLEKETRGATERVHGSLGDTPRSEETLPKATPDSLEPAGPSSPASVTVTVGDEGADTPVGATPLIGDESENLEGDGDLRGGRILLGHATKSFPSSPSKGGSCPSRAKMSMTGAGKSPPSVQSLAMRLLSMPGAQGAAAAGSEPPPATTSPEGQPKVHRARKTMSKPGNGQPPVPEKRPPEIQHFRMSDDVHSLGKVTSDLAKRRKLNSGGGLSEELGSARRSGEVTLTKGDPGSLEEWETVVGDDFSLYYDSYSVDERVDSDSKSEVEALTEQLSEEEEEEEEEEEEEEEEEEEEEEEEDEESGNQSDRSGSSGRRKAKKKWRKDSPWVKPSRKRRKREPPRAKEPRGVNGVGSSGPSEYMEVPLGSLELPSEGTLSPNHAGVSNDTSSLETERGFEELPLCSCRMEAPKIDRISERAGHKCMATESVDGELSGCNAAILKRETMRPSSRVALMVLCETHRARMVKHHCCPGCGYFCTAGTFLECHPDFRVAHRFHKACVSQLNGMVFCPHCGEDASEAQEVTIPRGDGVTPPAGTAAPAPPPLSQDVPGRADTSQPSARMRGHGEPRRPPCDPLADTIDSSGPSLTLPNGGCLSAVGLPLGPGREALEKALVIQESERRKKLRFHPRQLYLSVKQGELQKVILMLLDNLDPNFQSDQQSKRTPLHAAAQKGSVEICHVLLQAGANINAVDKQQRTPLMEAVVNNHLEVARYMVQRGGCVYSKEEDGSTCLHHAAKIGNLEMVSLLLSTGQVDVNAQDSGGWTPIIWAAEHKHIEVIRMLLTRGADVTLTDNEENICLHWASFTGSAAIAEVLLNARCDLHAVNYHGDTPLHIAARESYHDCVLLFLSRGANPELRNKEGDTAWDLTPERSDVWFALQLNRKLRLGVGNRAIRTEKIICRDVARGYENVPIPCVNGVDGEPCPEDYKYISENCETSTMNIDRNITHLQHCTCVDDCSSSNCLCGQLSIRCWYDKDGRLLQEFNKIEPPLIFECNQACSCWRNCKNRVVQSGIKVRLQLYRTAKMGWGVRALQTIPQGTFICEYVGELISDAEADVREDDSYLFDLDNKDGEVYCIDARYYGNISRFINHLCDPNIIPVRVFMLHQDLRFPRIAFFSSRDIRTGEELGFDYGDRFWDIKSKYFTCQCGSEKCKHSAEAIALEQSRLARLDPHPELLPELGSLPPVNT
Kind of experiment: HMT selectivity assay. The format is biochemical. A digest of the protocol:
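Triplicate reactions, 1 h, room temperature. Guanidine HCl stop; Flashplate SPA counts. Activity relative to no-compound (100%) and no-enzyme (0%). IC50 over 100 nM–100 μM; Ki = IC50/2.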

The target in another experiment is PRMT3 (Homo sapiens, UniProt O60678). Kind of experiment: HMT selectivity assay. The format is biochemical.
The next experiment has as its target MLL1 complex (Homo sapiens, UniProt Q03164). Kind of experiment: HMT selectivity assay. Type of experiment: biochemical. An outline of the steps: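 Triplicate, 1 h at room temperature. Quenched with 7.5 M guanidine HCl; tritium read by Flashplate SPA. Normalised to no-compound and no-enzyme wells. IC50 from 100 nM–100 μM; Ki = IC50/2.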

Structures are written as SMILES.

MLL1 complex, sequence (Q9UBL3 whole entry): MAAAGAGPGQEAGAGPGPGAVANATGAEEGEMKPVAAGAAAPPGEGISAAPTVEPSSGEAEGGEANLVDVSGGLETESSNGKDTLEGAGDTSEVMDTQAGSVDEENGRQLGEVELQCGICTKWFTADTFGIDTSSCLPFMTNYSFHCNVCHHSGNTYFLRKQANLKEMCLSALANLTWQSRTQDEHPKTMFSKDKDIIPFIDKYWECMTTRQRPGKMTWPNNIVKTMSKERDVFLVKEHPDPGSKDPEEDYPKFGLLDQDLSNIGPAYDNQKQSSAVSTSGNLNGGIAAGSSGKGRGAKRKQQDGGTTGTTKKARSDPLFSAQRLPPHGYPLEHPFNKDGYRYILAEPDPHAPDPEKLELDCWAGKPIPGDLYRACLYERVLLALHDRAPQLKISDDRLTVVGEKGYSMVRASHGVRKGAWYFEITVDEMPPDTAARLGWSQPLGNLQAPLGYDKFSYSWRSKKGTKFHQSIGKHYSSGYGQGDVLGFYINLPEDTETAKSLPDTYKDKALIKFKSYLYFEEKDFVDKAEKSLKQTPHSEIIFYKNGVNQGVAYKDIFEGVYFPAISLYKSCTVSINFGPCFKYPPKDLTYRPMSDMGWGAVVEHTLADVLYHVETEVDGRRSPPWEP
MLL1 complex, sequence (Q03164 3745-3969): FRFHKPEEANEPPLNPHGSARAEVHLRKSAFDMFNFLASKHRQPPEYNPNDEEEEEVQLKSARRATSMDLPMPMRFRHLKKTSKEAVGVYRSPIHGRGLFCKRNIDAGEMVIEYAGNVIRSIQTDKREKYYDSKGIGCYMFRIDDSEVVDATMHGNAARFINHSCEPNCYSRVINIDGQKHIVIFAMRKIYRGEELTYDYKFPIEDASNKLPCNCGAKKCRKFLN
MLL1 complex, sequence (Q15291 whole entry, further chain): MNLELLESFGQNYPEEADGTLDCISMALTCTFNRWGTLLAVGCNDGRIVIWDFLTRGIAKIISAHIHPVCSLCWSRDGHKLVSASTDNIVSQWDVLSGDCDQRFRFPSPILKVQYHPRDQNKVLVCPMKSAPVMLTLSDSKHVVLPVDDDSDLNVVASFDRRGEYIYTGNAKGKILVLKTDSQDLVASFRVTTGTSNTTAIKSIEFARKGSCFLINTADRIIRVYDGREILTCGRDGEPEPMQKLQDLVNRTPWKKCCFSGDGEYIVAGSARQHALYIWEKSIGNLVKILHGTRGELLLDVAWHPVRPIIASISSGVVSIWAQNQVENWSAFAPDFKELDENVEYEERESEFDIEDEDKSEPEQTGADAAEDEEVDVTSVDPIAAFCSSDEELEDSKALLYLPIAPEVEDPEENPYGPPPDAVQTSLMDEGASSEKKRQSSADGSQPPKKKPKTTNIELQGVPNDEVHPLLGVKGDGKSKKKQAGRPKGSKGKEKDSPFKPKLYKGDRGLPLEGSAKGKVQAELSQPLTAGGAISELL
SUV39H2, sequence (Q9H5I1 whole entry, species assumed): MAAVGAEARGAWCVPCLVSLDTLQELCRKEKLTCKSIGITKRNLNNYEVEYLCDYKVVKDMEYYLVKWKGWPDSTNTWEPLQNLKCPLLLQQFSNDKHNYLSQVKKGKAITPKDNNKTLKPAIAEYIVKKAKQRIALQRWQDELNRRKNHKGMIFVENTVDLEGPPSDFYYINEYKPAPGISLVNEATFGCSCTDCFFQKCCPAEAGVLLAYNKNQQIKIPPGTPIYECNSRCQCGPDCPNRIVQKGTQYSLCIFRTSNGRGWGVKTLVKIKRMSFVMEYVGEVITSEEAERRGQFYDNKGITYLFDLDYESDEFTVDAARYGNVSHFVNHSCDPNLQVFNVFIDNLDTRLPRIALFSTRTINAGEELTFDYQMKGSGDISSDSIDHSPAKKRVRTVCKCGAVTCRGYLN
EZH2 (PRC2 complex), sequence (Q15910 whole entry, species assumed): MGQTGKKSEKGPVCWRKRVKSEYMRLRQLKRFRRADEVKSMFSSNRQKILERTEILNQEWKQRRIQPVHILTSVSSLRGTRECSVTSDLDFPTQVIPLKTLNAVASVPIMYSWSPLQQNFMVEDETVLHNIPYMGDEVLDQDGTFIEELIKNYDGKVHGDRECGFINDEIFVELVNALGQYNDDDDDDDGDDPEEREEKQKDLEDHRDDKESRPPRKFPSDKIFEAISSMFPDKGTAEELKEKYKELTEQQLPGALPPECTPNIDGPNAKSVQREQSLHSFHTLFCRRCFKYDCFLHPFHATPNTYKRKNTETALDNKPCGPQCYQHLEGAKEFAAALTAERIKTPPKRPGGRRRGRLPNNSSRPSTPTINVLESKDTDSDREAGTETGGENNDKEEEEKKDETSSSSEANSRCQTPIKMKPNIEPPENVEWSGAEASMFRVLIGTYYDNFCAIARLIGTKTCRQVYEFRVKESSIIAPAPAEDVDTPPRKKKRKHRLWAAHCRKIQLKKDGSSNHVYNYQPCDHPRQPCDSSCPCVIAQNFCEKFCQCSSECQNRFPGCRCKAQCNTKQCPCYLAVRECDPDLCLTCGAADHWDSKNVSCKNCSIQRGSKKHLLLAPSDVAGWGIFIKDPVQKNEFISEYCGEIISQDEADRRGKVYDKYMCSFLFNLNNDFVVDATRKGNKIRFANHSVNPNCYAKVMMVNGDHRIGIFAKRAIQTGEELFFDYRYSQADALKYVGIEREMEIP
EZH2 (PRC2 complex), sequence (O75530 whole entry partner, species assumed): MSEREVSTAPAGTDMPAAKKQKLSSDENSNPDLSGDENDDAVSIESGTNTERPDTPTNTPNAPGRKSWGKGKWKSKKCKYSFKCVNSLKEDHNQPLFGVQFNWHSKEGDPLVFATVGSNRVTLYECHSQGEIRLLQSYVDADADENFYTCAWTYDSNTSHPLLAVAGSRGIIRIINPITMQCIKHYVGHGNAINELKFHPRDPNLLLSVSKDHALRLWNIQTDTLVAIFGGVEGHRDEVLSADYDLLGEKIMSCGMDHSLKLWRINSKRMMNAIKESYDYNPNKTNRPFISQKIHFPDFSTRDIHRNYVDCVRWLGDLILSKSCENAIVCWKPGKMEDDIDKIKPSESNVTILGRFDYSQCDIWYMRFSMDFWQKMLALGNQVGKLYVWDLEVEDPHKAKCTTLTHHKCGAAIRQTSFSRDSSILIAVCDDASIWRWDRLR
EZH2 (PRC2 complex), sequence (Q15022 whole entry partner, species assumed): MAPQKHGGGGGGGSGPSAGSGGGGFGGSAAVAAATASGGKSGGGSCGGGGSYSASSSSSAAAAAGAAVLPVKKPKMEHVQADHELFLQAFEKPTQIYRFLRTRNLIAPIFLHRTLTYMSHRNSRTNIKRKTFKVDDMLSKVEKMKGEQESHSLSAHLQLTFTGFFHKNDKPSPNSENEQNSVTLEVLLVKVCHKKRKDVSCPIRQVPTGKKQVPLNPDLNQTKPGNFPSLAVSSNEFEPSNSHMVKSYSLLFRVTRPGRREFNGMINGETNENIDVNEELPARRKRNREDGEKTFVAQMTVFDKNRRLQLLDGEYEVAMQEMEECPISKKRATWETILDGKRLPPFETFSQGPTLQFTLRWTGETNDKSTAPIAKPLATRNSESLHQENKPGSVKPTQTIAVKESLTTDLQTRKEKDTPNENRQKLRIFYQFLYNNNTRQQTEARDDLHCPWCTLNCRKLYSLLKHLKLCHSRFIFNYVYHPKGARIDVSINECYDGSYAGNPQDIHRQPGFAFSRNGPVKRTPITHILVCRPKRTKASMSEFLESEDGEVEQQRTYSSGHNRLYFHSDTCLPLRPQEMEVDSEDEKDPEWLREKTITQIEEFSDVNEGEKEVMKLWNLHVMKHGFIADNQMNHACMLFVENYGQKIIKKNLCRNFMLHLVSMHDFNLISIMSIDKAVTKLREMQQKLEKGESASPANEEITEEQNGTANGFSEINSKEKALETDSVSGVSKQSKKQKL
PRMT5-MEP50, sequence (O14744 whole entry, the tested form may be a part): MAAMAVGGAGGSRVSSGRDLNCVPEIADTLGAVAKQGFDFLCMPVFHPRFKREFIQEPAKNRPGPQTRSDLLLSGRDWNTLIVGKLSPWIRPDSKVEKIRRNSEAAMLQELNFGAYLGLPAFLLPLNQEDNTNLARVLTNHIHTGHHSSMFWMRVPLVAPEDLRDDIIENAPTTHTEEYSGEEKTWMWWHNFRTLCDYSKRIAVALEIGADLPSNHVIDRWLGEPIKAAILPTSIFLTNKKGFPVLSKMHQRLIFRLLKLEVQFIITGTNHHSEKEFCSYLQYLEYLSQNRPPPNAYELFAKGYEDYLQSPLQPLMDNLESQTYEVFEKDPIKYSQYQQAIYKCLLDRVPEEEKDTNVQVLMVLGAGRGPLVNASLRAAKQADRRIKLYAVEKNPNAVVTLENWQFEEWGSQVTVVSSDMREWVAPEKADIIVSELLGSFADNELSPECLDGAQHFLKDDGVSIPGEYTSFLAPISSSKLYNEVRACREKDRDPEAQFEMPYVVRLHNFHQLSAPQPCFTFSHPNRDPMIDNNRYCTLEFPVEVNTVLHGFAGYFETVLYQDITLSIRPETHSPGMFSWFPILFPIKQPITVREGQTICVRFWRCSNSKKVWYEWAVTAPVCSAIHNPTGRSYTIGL
PRMT5-MEP50, sequence (Q9BQA1 whole entry partner, the tested form may be a part): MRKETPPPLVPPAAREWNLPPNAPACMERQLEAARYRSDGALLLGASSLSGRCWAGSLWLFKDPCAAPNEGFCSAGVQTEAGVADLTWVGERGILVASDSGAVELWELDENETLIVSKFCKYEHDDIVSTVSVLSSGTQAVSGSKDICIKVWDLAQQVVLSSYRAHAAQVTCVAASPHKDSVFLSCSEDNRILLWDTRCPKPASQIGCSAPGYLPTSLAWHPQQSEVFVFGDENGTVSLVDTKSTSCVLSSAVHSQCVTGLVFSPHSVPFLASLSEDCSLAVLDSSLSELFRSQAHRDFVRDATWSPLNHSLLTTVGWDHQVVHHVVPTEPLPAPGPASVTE

Regarding `Nc1ncnc2c1c(Br)cn2[C@@H]1O[C@H](CSCC[C@H](N)C(=O)O)[C@@H](O)[C@H]1O` [BrSAH, N7-Bromo-deaza-S-adenosyl-L-homocysteine], the “activity against EHMT1/GLP” value at EHMT1/GLP is “inactive”. In addition, the Ki entry is “No inhibition” at EHMT1/GLP (EHMT1, compound 100 nM to 100 μM, SAM = Km); “No inhibition” on EZH2 (PRC2 complex) (PRC2, compound 100 nM to 100 μM, SAM = Km); “No inhibition” on SETD8 (SETD8, compound 100 nM to 100 μM, SAM = Km); “No inhibition” on SETD7 (SETD7, compound 100 nM to 100 μM, SAM = Km); “No inhibition” on SUV39H2 (SUV39H2, compound 100 nM to 100 μM, SAM = Km); “No inhibition” at EHMT2/G9a (G9a, compound 100 nM to 100 μM, SAM = Km). The Ki entry at MLL1 complex (MLL, compound 100 nM to 100 μM, SAM = Km) is on record as “No inhibition”. The “activity against EZH2 (present in the PRC2 complex)” value at EZH2 (PRC2 complex) was “inactive”. Moreover, the “activity against SETD8” value at SETD8 is “inactive”. Moreover, at SETD7, the “activity against SETD7” value was “inactive”. Moreover, the “activity against SUV39H2” value at SUV39H2 is “inactive”. Further, the IC50 against PRMT5-MEP50 and at PRMT3 was 2000 nM throughout. Moreover, on PRMT5-MEP50 (IC50 ratio versus DOT1L), the “times less active against PRMT5 than DOT1L” value is “about 25”. For the same compound, at haspin catalytic domain, the “binding to the haspin catalytic domain by differential scanning fluorimetry” value is reported as “no binding”. The “activity against EHMT2/G9a” value at EHMT2/G9a was “inactive”. For the same compound, the “times less active against PRMT3 than DOT1L” value on PRMT3 (IC50 ratio versus DOT1L) was “about 25”. In addition, on MLL1 complex, the “activity against MLL” value was “inactive”.
